This is an account of results in ChEMBL document CHEMBL3124867, “Hepatitis C replication inhibitors that target the viral NS4B protein” (J Med Chem, 2014).

Some results are limits rather than exact numbers.

One data set has as its system Liver. The experiment in a line: Drug uptake in PXB mouse liver assessed as 4-(3-chloro-6-cyclopropyl-8-(trifluoromethyl)imidazo[1,2-a]pyridine-2-carbonyl)-1-((trans)-4-hydroxycyclohexyl)piperazin-2-one level at 10 to 30 mg/kg, po bid every 12 hrs for 7 days measured 12 hrs post last dose. As to conditions: in vivo; call rule not given here. Details: dose 10-30 mg/kg, route oral. In kind it is ADME, organism-based. The gist of the method:
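Uninfected PXB mice were given the prodrug orally at 10 or 30 mg/kg b.i.d. for 7 days. Liver tissue was taken 12 h after the day-7 dose and the level of parent drug in liver was measured relative to plasma.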

Data set [1] concerns Hepatitis C virus. The experiment in a line: Antiviral activity against wild-type Hepatitis C virus genotype 1a infected in PXB mouse assessed as log reduction in viral mRNA titer at 10 to 30 mg/kg, po bid every 12 hrs for 7 days measured after 12 hrs relative to control. Format: functional, Hepacivirus hominis, subtype 1a. To be noted: dose mg/kg 10-30. Summed up: (§1)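 PXB mice infected with wild-type HCV genotype 1a virus were dosed orally b.i.d. 5−8 weeks after infection with the phosphate prodrug of the lead (10 or 30 mg/kg) for 7 days, n = 4/group. A non-nucleoside NS5B inhibitor at 100 mg/kg b.i.d. served as positive control. Read-out was HCV viral RNA titer (viral load) over the course of treatment.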

For a further data set, the system named is Rattus norvegicus. The experiment in a line: Prodrug conversion in CD rat assessed as 4-(3-chloro-6-cyclopropyl-8-(trifluoromethyl)imidazo[1,2-a]pyridine-2-carbonyl)-1-((trans)-4-hydroxycyclohexyl)piperazin-2-one level at 300 mg/kg, po. Format: ADME, organism-based. Details: dose 300 mg/kg, route oral. To be noted: in vivo. Summed up: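 CD rats were given a single oral dose of 300 mg/kg of parent suspension or of prodrug. Plasma was assayed for the parent drug and for uncleaved prodrug.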

Data set [2] in a line: Toxicity in po dosed PXB mouse assessed as compound accumulation administered bid every 12 hrs for 7 days. Format: organism-based. To be noted: in vivo. The gist of the method: (§2)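 Repeat-dose tolerability study in uninfected PXB mice, run before HCV infection. The test agent was given orally as a phosphate prodrug at 10 and 30 mg/kg b.i.d. for 7 days. Plasma exposure of the parent drug was followed over the course, and liver tissue was taken 12 h after dosing on day 7.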

In data set [3] the test system is Hepatitis C virus. The experiment in a line: Antiviral activity against wild-type Hepatitis C virus genotype 1a infected in PXB mouse assessed as log reduction in viral mRNA titer at 10 to 30 mg/kg, po bid every 12 hrs for 7 days measured on day 4 relative to control. In kind it is functional, Hepacivirus hominis, subtype 1a. To be noted: dose mg/kg 10-30. Summed up: as §1

For data set [4], the system named is Hepatitis C virus. The experiment in a line: Antiviral activity against wild-type Hepatitis C virus genotype 1a infected in po dosed PXB mouse assessed as log reduction in viral mRNA titer administered bid every 12 hrs for 7 days measured on day 7 relative to control. To be noted: Hepacivirus hominis; subtype 1a. In kind it is functional, organism-based. The gist of the method:
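PXB mice were infected with HCV genotype 1a wild-type virus and treated 5−8 weeks later (n = 4/group). Oral dosing b.i.d. for 7 days: prodrug at 10 or 30 mg/kg, or positive control at 100 mg/kg. Serum HCV RNA titers (viral load) were followed over the course of dosing.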

In data set [5] the test system is Mus musculus. Kind of data set: AUC (0 to 12 hrs) in PXB mouse assessed as 4-(3-chloro-6-cyclopropyl-8-(trifluoromethyl)imidazo[1,2-a]pyridine-2-carbonyl)-1-((trans)-4-hydroxycyclohexyl)piperazin-2-one level at 10 mg/kg, po. Format: ADME, organism-based, Plasma. To be noted: in vivo. Set-up: time < 12 hr, dose 10 mg/kg, route oral. Summed up:
(§3)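 Single oral dose of the phosphate prodrug at 10 or 30 mg/kg to uninfected PXB mice (n = 3/group). Plasma levels of the parent drug were followed over 12 h, and AUC0−12h was calculated for the parent.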

The nature of data set [6]: Toxicity in po dosed PXB mouse assessed as induction of metabolism administered bid every 12 hrs for 7 days. Format: organism-based. As to conditions: in vivo. Summed up:
as §2

Data set [7] is described as follows: Aqueous solubility in fasted state simulated intestinal fluid at pH 6.5 by LC/UV analysis. Format: physicochemical.
Data set [8] deals with Mus musculus. Kind of data set: AUC (0 to 12 hrs) in PXB mouse assessed as 4-(3-chloro-6-cyclopropyl-8-(trifluoromethyl)imidazo[1,2-a]pyridine-2-carbonyl)-1-((trans)-4-hydroxycyclohexyl)piperazin-2-one level at 30 mg/kg, po. Format: ADME, organism-based, Plasma. Details: time < 12 hr, dose 30 mg/kg, route oral. To be noted: in vivo. Summed up: as §3

By AUC is commonly meant concentration integrated over time. As usually defined, the solubility is the concentration that dissolves in the medium under given conditions. As to `O=C(c1nc2c(C(F)(F)F)cc(C3CC3)cn2c1Cl)N1CCN([C@H]2CC[C@H](OP(=O)(O)O)CC2)C(=O)C1`, in the data set on Liver, the Drug uptake entry is given as “Active”. In addition, the results for the FC in the data set on Hepatitis C virus [1] and with Hepatitis C virus [3] were 1 and 4, respectively. Further, the Stability result in the data set with Rattus norvegicus is “Unstable”. For the same molecule, the MTD at 7 days in data set [2] came to 10 mg/kg; in data set [6], 30 mg/kg. The Activity result in the data set on Hepatitis C virus [4] is “Dose-dependent effect”. For the same molecule, the AUC turned out to be 15000 ng·h/mL with Mus musculus [5] and 66000 ng·h/mL with Mus musculus [8]. The same molecule showed a solubility in [7] of over 1000 µg/mL.
